This excerpt belongs to a sample that is enriched for hits.
Jurkat NFkB inh = inhibitors of induced NF-kB luciferase reporter, primary screen, TCR NF-kB activation inhibitor project, cell-based, luminescence, uHTS. actives 0.53% (n = 330,000). inhibition, % at 4 µM. Jurkat, PMA/ionomycin-induced NF-kB luciferase reporter. AID 435003, 2010; in the data active means inhibition above about 50%
CHOP UPR activ = activators of apoptotic CHOP UPR arm, primary screen, cell-based, CHO-CHOP luciferase reporter, luminescence, uHTS | UPR activation; percent of tunicamycin response over DMSO baseline | activation, % at 10 µM | actives 0.34% (n = 330,000) | AID 449763, 2010;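 active means at 10 µM dose, activation of 40% or more, normalized to positive control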
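Test system: CHO-CHOP cells, stable luciferase reporter of PERK-eIF2a-CHOP signalling | Quantity: 500 CHO-CHOP cells per well | Buffer or medium: F12 plus 10% serum | Compound dosing: 10 µM single point, 0.5% DMSO | Schedule: 6 h compound treatment, 37 °C | Signal: Luciferase luminescence | Control set: Tunicamycin high control, DMSO low control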
CHOP inhibitor = inhibitors of CHOP promoter induction, primary screen, cell-based, unfolded protein response, luciferase reporter; CHO-K1 CHOP-promoter luciferase, tunicamycin-induced, 15-18 h; inhibition, % at 10 µM; actives 3.8% (n = 220,000);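 active means compounds that reduced the stress-induced luciferase reporter signal by more than about 70% of percent inhibition, limit read from the data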
XBP1 UPR activ = activators of adaptive XBP1 UPR arm, primary screen, cell-based, CHO-XBP1 luciferase reporter, luminescence, uHTS. activation, % at 20 µM. actives 0.33% (n = 330,000). IRE1-XBP1 UPR activation; percent of tunicamycin response, DMSO as zero;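 active means versus positive control, 20 µM dose yields 30% or more activation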
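Material: IRE1-XBP1 luciferase reporter CHO line / Quantity: one thousand reporter cells per well / Buffer or medium: F12 with 10% serum / Compound: 20 µM single concentration, DMSO 1% / Times: 6 h treatment, 37 °C / Detection: Steady-Glo luciferase glow luminescence, 10 min after reagent addition / Benchmarks: tunicamycin high, DMSO low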
697 NFkB inh = inhibitors of PMA/ionomycin-induced NF-kB reporter, 697 cells, primary screen, B-cell NF-kB inhibitor project, cell-based, luminescence, uHTS. 697 B-cell NF-kB luciferase reporter, 16 h. inhibition, % at 4 µM. actives 0.33% (n = 330,000). AID 435022, 2010; in the data active means inhibition above about 35%
CHOP confirm = retest of CHOP induction inhibitors, confirmation, cell-based | shares compounds with CHOP inhibitor | CHO-CHOP promoter luciferase reporter, tunicamycin-induced, luminescence | inhibition, % at 10 µM | actives 45% (n = 2,100) | AID 504437, 2011;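 active means mean of three repeat readings of reporter signal inhibition above a set limit, cut at about 70% in these data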
Large screens that a line does not name were inactive (follow-up assays come after a bar, where shown).

CC(C)c1ccccc1NC(=O)COc1ccc(C(=O)NCCc2ccccc2)cc1	CHOP inhibitor 106.7 | CHOP confirm inactive
Cc1cccc(NS(=O)(=O)c2ccc(C3CCCCC3)cc2)c1	CHOP inhibitor 107.4 | CHOP confirm 132.5
CCCCN1CC(=O)N2[C@H]3c4ccc(OC)cc4OC[C@@H]3[C@H](C(=O)OCC)[C@]2(C)C1=O	none (no result: CHOP inhibitor)
COc1ccc(OCC(=O)O/N=C(\N)Cc2ccc(Cl)cc2)cc1	none
CCCCn1c(N)c(N(CC(C)C)C(=O)c2c(-c3ccccc3)noc2C)c(=O)[nH]c1=O	none (no result: CHOP inhibitor)
O=[N+]([O-])c1ccc(Sc2nc3ccccc3o2)c([N+](=O)[O-])c1	CHOP inhibitor 109 | CHOP confirm 122
COc1cc(/C=N/NC(=O)c2cc(-c3cccs3)nc3ccccc23)ccc1O	none
N#C/C(=C\c1ccc([N+](=O)[O-])o1)c1nc2ccccc2[nH]1	CHOP inhibitor 106.5 | CHOP confirm 127.1
O=C(CSc1nc2ccccc2c(=O)n1Cc1ccccc1)NCc1ccco1	none
O=C(NNc1ccccc1[N+](=O)[O-])Nc1ccc(Cl)c(Cl)c1	CHOP inhibitor 101.3 | CHOP confirm 71.2
CCN(CC)c1ccc2c(c1)oc(=O)c1c(Cl)cc(=O)oc12	CHOP inhibitor 108 | CHOP confirm inactive
O=C(/C=C(/c1ccc(Cl)cc1)n1cncn1)c1ccccc1	none
CCOc1cc(CN2CCN(c3ncccn3)CC2)ccc1OC	none (no result: CHOP inhibitor)
C=CCn1c(=O)[nH]c2cc(C(=O)N3CCN(c4cc(C)ccc4C)CC3)ccc2c1=O	CHOP inhibitor 97 | CHOP confirm inactive
COC(=O)CSc1nc(C)c(C)c(C)c1C(N)=O	none
CC(C)C(=O)Nc1ccc2c(c1)nc(CCN1CCN(c3ccccn3)CC1)n2C	none (no result: CHOP inhibitor)
CCSc1nnc(NC(=O)C2CC2c2ccccc2)s1 (centres undefined)	CHOP inhibitor 102 | CHOP confirm inactive
N#Cc1c(NCCN)nc(-c2ccco2)c2c1CCCC2	CHOP inhibitor 105 | CHOP confirm inactive
O=c1[nH]sc2ccccc12	CHOP inhibitor 97 (no result: Jurkat NFkB inh, CHOP UPR activ, XBP1 UPR activ, 697 NFkB inh) | CHOP confirm inactive
Cc1ccc(C)c(N(C(=O)c2csnn2)C(C(=O)NC2CCCCC2)c2ccccn2)c1 (centres undefined)	none (no result: CHOP inhibitor)
CC(C)(C)c1cc(S(=O)(=O)CCc2ccccn2)cc(C(C)(C)C)c1F	CHOP inhibitor 97.2 | CHOP confirm 130.7
CCN1CCN(C(=O)CN(c2ccc(F)c(Cl)c2)S(C)(=O)=O)CC1	none
CCOC(=O)C1CCN(C(=O)C2CCCN(c3ncnc4c3nc3n4CCCCC3)C2)CC1 (centres undefined)	none (no result: CHOP inhibitor)
Cc1cc(C(=O)N2CCCC(Nc3ccccc3)C2)c2ccc(F)cc2n1 (centres undefined)	none (no result: CHOP inhibitor)
COC(=O)c1[nH]c(C)c(/C(O)=C2\C(=O)C(=O)N(CCN3CCOCC3)C2c2ccco2)c1C (centres undefined)	none
CCCCSCCCNC(=O)c1ccc(CS(=O)(=O)c2ccccc2OC)o1	none (no result: CHOP inhibitor)
Cc1ccc(C(=O)NNC(=S)NC(=O)c2ccc(Cl)cc2Cl)cc1	CHOP inhibitor 98 | CHOP confirm inactive
O=C(c1ccco1)N(CCC(c1ccccc1)c1ccco1)Cc1ccc(F)cc1 (centres undefined)	CHOP inhibitor 108 | CHOP confirm inactive
COc1ccc(C(=O)n2c(C)c(CCO)c(=O)n2C)cc1	none
Cc1ccc(-n2nc(C)c3c2OC(N)=C(C#N)C3c2ccccc2F)cc1 (centres undefined)	CHOP inhibitor 96 | CHOP confirm inactive
CCc1ccc(OCC(=O)NNC(=O)CSc2ncnc3sc(C)c(C)c23)cc1	CHOP inhibitor 101 | CHOP confirm inactive
CCCNC(=O)COC(=O)c1ccccc1C(=O)c1ccc(Cl)c([N+](=O)[O-])c1	CHOP inhibitor 102.3 | CHOP confirm inactive
COc1cc(/C=N/N2CCN(C3c4ccccc4-c4ccccc43)CC2)ccc1O	CHOP inhibitor 106.3 | CHOP confirm inactive
CN(C)c1ccc(C(CNS(=O)(=O)c2ccc(F)c(F)c2)c2c[nH]c3ccccc23)cc1 (centres undefined)	CHOP inhibitor 110 | CHOP confirm 116
COc1cccc(-n2nnnc2S(C)(=O)=O)c1	CHOP inhibitor 113 | CHOP confirm 115
CCCn1c(SCC(=O)c2ccc3c(c2)NC(=O)CO3)nc2ccccc21	CHOP inhibitor 102.7 | CHOP confirm inactive
CS(=O)(=O)c1nc(-c2ccccc2)cc(C(F)(F)F)n1	none (no result: CHOP inhibitor) | CHOP confirm 117
Oc1[nH]c2ccccc2c1N=NC(=S)NCCc1ccccc1	CHOP inhibitor 104.8 (no result: Jurkat NFkB inh, CHOP UPR activ, XBP1 UPR activ, 697 NFkB inh) | CHOP confirm 75.6
Cc1nn(-c2ccccc2)c(C)c1NC(=O)COC(=O)c1ccc(O)cc1O	none (no result: CHOP inhibitor)
O=S(=O)(Nc1ccc(-c2csc(-c3ccccc3)n2)cc1)c1ccccc1	CHOP inhibitor 100 | CHOP confirm inactive
CCC(NC(=O)Nc1nnc(C(F)(F)F)s1)(C(F)(F)F)C(F)(F)F	CHOP inhibitor 103 | CHOP confirm 115
CCN1CCN(c2cc(C)c3cc(NC(=S)N4CCN(c5ccc(F)cc5)CC4)ccc3n2)CC1	CHOP inhibitor 106.0 | CHOP confirm inactive
Cc1n[nH]c(C)c1S(=O)(=O)N(CC(=O)N1CCc2ccccc21)c1ccc(C(C)C)cc1	CHOP inhibitor 96.2 | CHOP confirm inactive
Cc1ccc(-c2nc3ccccc3s2)cc1NC(=O)c1cc(-n2cnnc2)ccc1Cl	CHOP inhibitor 100 | CHOP confirm inactive
Cc1ccccc1NC(=O)C(=Cc1ccc(C(=O)O)cc1)C(=O)Nc1ccccc1C	CHOP inhibitor 103 (no result: Jurkat NFkB inh, CHOP UPR activ, XBP1 UPR activ, 697 NFkB inh) | CHOP confirm inactive
CC(C)C[C@H](NC(=O)c1[nH]cnc1C(=O)N[C@@H](C)C(=O)OC(C)(C)C)C(=O)OC(C)(C)C	CHOP inhibitor 104 | CHOP confirm 134
COCCn1c(=NC(C)=O)sc2cc([N+](=O)[O-])ccc21	none
Cc1cc(Cl)n2c(nc3cc(F)c(F)cc32)c1C#N	CHOP inhibitor 105.3 (no result: Jurkat NFkB inh, CHOP UPR activ, XBP1 UPR activ, 697 NFkB inh) | CHOP confirm 123.6
CC(C(Sc1ccccc1N)c1ccccc1)[N+](=O)[O-] (centres undefined)	CHOP inhibitor 106 | CHOP confirm inactive
O=C(O)c1ccc2c(=O)n3c(nc2c1)/C(=C/c1ccccc1OC(F)F)CC3	none (no result: CHOP inhibitor)
COc1ccccc1-n1c(SCC(=O)NC2CC2)nc2ccccc2c1=O	none (no result: CHOP inhibitor)
Nn1c(Cc2cccc3ccccc23)nnc1SCc1c(F)cccc1Cl	none
CC(C)(C)C#CC(CCc1ccccc1)OS(N)(=O)=O (centres undefined)	none (no result: CHOP inhibitor)
COc1ccc(C(=O)c2sc(Nc3ccccc3)nc2C)cc1	none (no result: CHOP inhibitor)
